Data from ChEMBL document CHEMBL1151466 (Antimicrob Agents Chemother, 2008).
One block for each compound: values may come before it.

Columns and labels:
[1] = Volume of distribution at steady state with respect to bioavailability in Paua New Guinean children with uncomplicated malaria at 10 mg/kg daily for 3 days; assay type: ADME, organism-based; details: human, in vivo, read-out: Vc/F
How it was run: (§1)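 Children aged 5–10 y with uncomplicated malaria took oral CQ at 10 mg base/kg daily at 0, 24 and 48 h, with single-dose SP given alongside the first dose, without fasting. Heparin plasma was sampled serially to day 42, stored at −80°C, extracted with t-butyl methyl ether, and measured by HPLC-UV at 340 nm. Two-compartment model fitting used 1/y2 weighting.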

[2] = AUC (0 to 42 days) in Paua New Guinean children with uncomplicated malaria at 10 mg/kg daily for 3 days; assay type: ADME, organism-based; set-up: time < 1008 hr, dose 10 mg/kg; details: human, plasma; how it was run: as §1
[3] = Elimination half life in Paua New Guinean children with uncomplicated malaria at 10 mg/kg daily for 3 days; assay type: ADME, organism-based; set-up: dose 10 mg/kg; details: human, in vivo, read-out: beta t1/2 (converted); how it was run: as §1
[4] = Apparent clearance with respect to bioavailability in human; assay type: ADME, organism-based; details: in vivo
[5] = Apparent clearance with respect to bioavailability in human with malaria; assay type: ADME, organism-based; details: in vivo
Homo sapiens [6] = experiment: AUC (0 to infinity) in Paua New Guinean children with uncomplicated malaria at 10 mg/kg daily for 3 days; assay type: ADME, organism-based, Plasma; set-up: time infinity, dose 10 mg/kg; details: in vivo, 72 h; how it was run: as §1
Homo sapiens [7] = experiment: Tlag in Paua New Guinean children with uncomplicated malaria at 10 mg/kg daily for 3 days; assay type: ADME, organism-based; set-up: dose 10 mg/kg; details: in vivo, 72 h; how it was run: as §1
[8] = AUC (0 to 42 days) in Paua New Guinean children with uncomplicated malaria; assay type: ADME, organism-based; set-up: time < 1008 hr; details: human, plasma
Plasmodium falciparum [9] = experiment: Antiplasmodial activity against chloroquine-sensitive Plasmodium falciparum; assay type: functional, organism-based
[10] = AUC (0 to infinity) in Paua New Guinean children with uncomplicated malaria; assay type: ADME, organism-based; set-up: time infinity; details: human, plasma
[11] = Elimination half life in Paua New Guinean children with uncomplicated malaria; assay type: ADME, organism-based; details: human, in vivo; read-out: beta t1/2 (converted)
Plasmodium falciparum [12] = experiment: Antiplasmodial activity against chloroquine-resistant Plasmodium falciparum; assay type: functional, organism-based
Homo sapiens [13] = species: Homo sapiens; experiment: Volume of distribution at steady state with respect to bioavailability in human after fat meal using non-compartmental analysis; assay type: ADME, organism-based; details: in vivo
[14] = Apparent clearance with respect to bioavailability in human after fasting using non-compartmental analysis; assay type: ADME, organism-based; details: in vivo
[15] = Apparent clearance with respect to bioavailability in Paua New Guinean children with uncomplicated malaria at 20 mg/kg daily for 3 days; assay type: ADME, organism-based; details: human, in vivo
How it was run: (§2)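 Children aged 5–10 y with uncomplicated malaria were given oral DHA-PQ at PQ phosphate 20 mg/kg (11.5 mg base/kg) daily at 0, 24 and 48 h, swallowed with water, without fasting. Sampling was serial to day 42. Heparin plasma was stored at −80°C, extracted with hexane-isoamyl alcohol, and assayed by HPLC with UV detection at 340 nm. Parameters came from a two-compartment model with 1/y2 weighting.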

[16] = Volume of distribution at steady state with respect to bioavailability in Vietnamese human; assay type: ADME, organism-based; details: in vivo, read-out: Vc/F
[17] = Apparent clearance with respect to bioavailability in human after fat meal using non-compartmental analysis; assay type: ADME, organism-based; details: in vivo
[18] = Apparent clearance with respect to bioavailability in Vietnamese human; assay type: ADME, organism-based; details: in vivo
[19] = Elimination half life in Paua New Guinean children with uncomplicated malaria at 20 mg/kg daily for 3 days; assay type: ADME, organism-based; set-up: dose 20 mg/kg; details: human, in vivo, read-out: beta t1/2 (converted); how it was run: as §2
Homo sapiens [20] = experiment: Tlag in Paua New Guinean children with uncomplicated malaria at 20 mg/kg daily for 3 days; assay type: ADME, organism-based; set-up: dose 20 mg/kg; details: in vivo, 72 h; how it was run: as §2
[21] = Volume of distribution at steady state with respect to bioavailability in Paua New Guinean children with uncomplicated malaria at 20 mg/kg daily for 3 days; assay type: ADME, organism-based; details: human, in vivo, read-out: Vc/F; how it was run: as §2
[22] = AUC (0 to 42 days) in Paua New Guinean children with uncomplicated malaria at 20 mg/kg daily for 3 days; assay type: ADME, organism-based; set-up: time < 1008 hr, dose 20 mg/kg; details: human, plasma; how it was run: as §2
[23] = Elimination half life in Cambodian children with malaria; assay type: ADME, organism-based; details: human, in vivo; read-out: beta t1/2 (converted)
[24] = Volume of distribution at steady state with respect to bioavailability in Cambodian children with malaria; assay type: ADME, organism-based; details: human, in vivo; read-out: Vc/F
[25] = AUC (0 to infinity) in Paua New Guinean children with uncomplicated malaria at 20 mg/kg daily for 3 days; assay type: ADME, organism-based; set-up: time infinity, dose 20 mg/kg; details: human, plasma; how it was run: as §2

Vd/F [1]: 154 L/kg
AUC at 1008 h [2]: 117 µM·h
half-life [3]: 9.71 days
CL/F [4]: 2.17 mL/min/kg
CL/F [5]: 2.17 mL/min/kg
AUC (Homo sapiens [6]): 122.5 µM·h
Tlag (Homo sapiens [7]): 0.55 h
SMILES: CCN(CC)CCCC(C)Nc1ccnc2cc(Cl)ccc12 (configuration not stated) [CHLOROQUINE]

SMILES: CCNCCCC(C)Nc1ccnc2cc(Cl)ccc12 (configuration not stated) [DESETHYLCHLOROQUINE]
AUC(0-t) at 1008 h [8]: 83.6 µM·h
IC50 (Plasmodium falciparum [9]): 17.8 nM
AUC(0-inf) [10]: 98.5 µM·h
half-life [11]: 12.1 days
IC50 (Plasmodium falciparum [12]): 37.4 nM

SMILES: Clc1ccc2c(N3CCN(CCCN4CCN(c5ccnc6cc(Cl)ccc56)CC4)CC3)ccnc2c1 [PIPERAQUINE]
Vc/F (Homo sapiens [13]): 365 L/kg
CL/F [14]: 19 mL/min/kg
CL/F [15]: 14.2 mL/min/kg
IC50 (Plasmodium falciparum [9]): 35.5 nM
Vd/F [16]: 103 L/kg
CL/F [17]: 10 mL/min/kg
CL/F [18]: 16.2 mL/min/kg
half-life [19]: 17.2 days
Tlag (Homo sapiens [20]): 0.89 h
Vd/F [21]: 431 L/kg
AUC at 1008 h [22]: 76.4 µM·h
half-life [23]: 13.5 days
Vd/F [24]: 614 L/kg
IC50 (Plasmodium falciparum [12]): 40.7 nM
AUC(0-inf) [25]: 87.4 µM·h
